Calls of active or inactive are those of the source. The rule behind the calls is not given here.
What was measured:
[1] = system: Mus musculus; experiment: Neurological toxicity in Albino Swiss CD1 mouse at 100 mg/kg, ip after 0.5 hrs by rotarod test; format: organism-based; design: dose 100 mg/kg, route intraperitoneal; details: in vivo
Method in brief: (§1)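 Mice were trained on a 2 cm rod for 3 min, with unlimited trials, at least 24 h before testing. Each was then dosed ip at 100 mg/kg and tested at 10 rpm 0.5 h or 2 h later, in groups of 4. Failure to stay on the rod for at least 1 min indicated neurotoxicity.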

[2] = system: Mus musculus; experiment: Neurological toxicity in Albino Swiss CD1 mouse at 100 mg/kg, ip after 2 hrs by rotarod test; format: organism-based; design: dose 100 mg/kg, route intraperitoneal; details: in vivo; method in brief: as §1
[3] = system: Mus musculus; experiment: Anticonvulsant activity in Albino Swiss CD1 mouse at 100 mg/kg, ip after 0.5 hrs by maximal electroshock test; format: functional, organism-based; design: dose 100 mg/kg
Method in brief: (§2)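 Male CD-1 mice, 16–26 g, in groups of 4, each mouse used once, were given 100 mg/kg ip (0.1 mL/10 g, methylcellulose vehicle). MES used 25 mA, 500 V, 50 Hz delivered by ear electrodes for 0.2 s, and absence of hindlimb tonic extension counted as protection. In scPTZ, mice without clonic convulsions over 30 min of observation counted as protected. Both tests were run 0.5 h or 2 h after dosing.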

[4] = system: Mus musculus; experiment: Anticonvulsant activity in Albino Swiss CD1 mouse at 100 mg/kg, ip after 2 hrs by maximal electroshock test; format: functional, organism-based; design: dose 100 mg/kg; method in brief: as §2
[5] = system: Mus musculus; experiment: Anticonvulsant activity in Albino Swiss CD1 mouse at 100 mg/kg, ip after 0.5 hrs by subcutaneous pentylenetetrazole test; format: functional, organism-based; design: dose 100 mg/kg; method in brief: as §2
[6] = system: Mus musculus; experiment: Anticonvulsant activity in Albino Swiss CD1 mouse at 100 mg/kg, ip after 2 hrs by subcutaneous pentylenetetrazole test; format: functional, organism-based; design: dose 100 mg/kg; method in brief: as §2
[7] = system: Mus musculus; experiment: Anticonvulsant activity in intraperitoneally dosed Albino Swiss CD1 mouse after 0.5 hrs by maximal electroshock test; format: functional
Method in brief: (§3)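 Male CD-1 mice were dosed ip (0.1 mL/10 g, methylcellulose vehicle), at least four dose groups of 6 mice each. Protection in MES meant no hindlimb tonic extension after a 25 mA, 50 Hz, 0.2 s ear-electrode shock. Protection in scPTZ meant no clonus over 30 min.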

[8] = system: Mus musculus; experiment: Anticonvulsant activity in intraperitoneally dosed Albino Swiss CD1 mouse assessed as time to peak effect by maximal electroshock test; format: functional
[9] = system: Mus musculus; experiment: Anticonvulsant activity in intraperitoneally dosed Albino Swiss CD1 mouse assessed as time to peak effect after 2 hrs by subcutaneous pentylenetetrazole test; format: functional
[10] = system: Mus musculus; experiment: Anticonvulsant activity in intraperitoneally dosed Albino Swiss CD1 mouse by maximal electroshock test; format: functional; details: Albino Swiss CD1, ip; method in brief: as §3
[11] = Neurological toxicity in intraperitoneally dosed Albino Swiss CD1 mouse by rotarod test; format: organism-based; details: in vivo, ip
Method in brief: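 Mice trained on the rotarod were given various ip doses, four groups in all, and tested at 10 rpm. Failure to stay on the rod for at least 1 min indicated neurotoxicity.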

[12] = organism: Mus musculus; experiment: Protective index, ratio of neurotoxic TD50 in Albino Swiss CD1 mouse by rotarod test to anticonvulsant ED50 in Albino Swiss CD1 mouse by maximal electroshock test
Method in brief: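 The protective index is the rotarod TD50 divided by the MES or scPTZ ED50. Each value came from ip dosing in male CD-1 mice with probit analysis, and the reference drugs were tested under the same conditions.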

SMILES	Activity [1]	Activity [2]	Activity [3]	Activity [4]	Activity [5]	Activity [6]	MED50 [7]	Time [8]	Time [9]	ED50 [10]	TD50 [11]	Ratio TD50/ED50 [12]
CC(C(=O)NCC1CCCCC1)N1C(=O)CCC1=O (stereo not given)	Non-toxic	Non-toxic	inactive	inactive	inactive	inactive						
CC1CC(=O)N(C(C)C(=O)NCc2ccccc2Cl)C1=O (racemic)	Non-toxic	Non-toxic		inactive	inactive	inactive	100 mg/kg	0.5 h	0.5 h	85.8 mg/kg	275 mg/kg	3.2
CC1CC(=O)N(C(C)C(=O)NCc2cccc(Cl)c2)C1=O (racemic)	Non-toxic	Non-toxic		inactive	inactive	inactive	100 mg/kg	0.5 h	0.5 h	90.3 mg/kg	247 mg/kg	2.73
CC1CC(=O)N(C(C)C(=O)NCc2ccccc2F)C1=O (racemic)	Non-toxic	Non-toxic		inactive	inactive	inactive	100 mg/kg	0.5 h	0.5 h	80.5 mg/kg	239 mg/kg	2.97
CC1CC(=O)N(C(C)C(=O)NCc2cccc(F)c2)C1=O (racemic)	Non-toxic	Non-toxic		inactive	inactive	inactive	100 mg/kg	0.5 h	0.5 h	130 mg/kg	297 mg/kg	2.29
CC1CC(=O)N(C(C)C(=O)NCC2CCCCC2)C1=O (racemic)	Non-toxic	Non-toxic	inactive	inactive	inactive	inactive						
CC(C(=O)NCc1ccccc1Cl)N1C(=O)CCC1=O (racemic)	Non-toxic	Non-toxic		inactive	inactive	inactive	100 mg/kg	0.5 h	0.5 h	74.5 mg/kg	340 mg/kg	4.57
CC(C(=O)NCc1cccc(Cl)c1)N1C(=O)CCC1=O (racemic)	Non-toxic	Non-toxic		inactive	inactive	inactive	100 mg/kg	0.5 h	0.5 h	82 mg/kg	347 mg/kg	4.23
CC(C(=O)NCc1cccc(F)c1)N1C(=O)CCC1=O (racemic)	Non-toxic	Non-toxic		inactive	inactive	inactive	100 mg/kg	0.5 h	0.5 h	77.4 mg/kg	> 500 mg/kg	>6.46
CC(C(=O)NCc1cccc(C(F)(F)F)c1)N1C(=O)CCC1=O (racemic)	Non-toxic	Non-toxic		inactive	inactive	inactive	100 mg/kg	0.5 h	0.5 h	92.4 mg/kg	332 mg/kg	3.59
CCC1(C)CC(=O)NC1=O (stereo not given) [ETHOSUXIMIDE]								0.25 h	0.25 h	> 500 mg/kg		
CCCC(CCC)C(=O)O [VALPROIC ACID]								0.5 h	0.5 h			

— ChEMBL document CHEMBL3400073, “Design, synthesis and biological evaluation of new hybrid anticonvulsants derived from N-benzyl-2-(2,5-dioxopyrrolidin-1-yl)propanamide and 2-(2,5-dioxopyrrolidin-1-yl)butanamide derivatives” (Bioorg Med Chem, 2015)
